The nature of data set [1]: Michaelis-Menten constant against mammalian malate dehydrogenase (MDH). The method in brief:
(§1)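 NAD is varied and the A340 increase from NADH formation is monitored (ε 6.22 mM-1 cm-1). Buffers differ by enzyme: ADH in 0.1 M phosphate, pH 8.0, with ethanol 1.2 mM; GDH in 0.1 M phosphate, pH 7.0, with 10 μM EDTA; LDH and MDH in 0.05 M Tris-HCl, pH 9.0. At least duplicate.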

Data set [2] deals with NC(=O)c1ccc[n+]([C@@H]2O[C@H](COP(=O)([O-])OP(=O)(O)OC[C@H]3O[C@@H](n4cnc5c(N)ncnc54)[C@H](O)[C@@H]3O)[C@@H](O)[C@H]2O)c1. The data set can be described thus: Michaelis-Menten constant against mammalian lactate dehydrogenase (LDH). The note with it: Sus scrofa. The method in brief: as §1
Data set [3] has the same test system. Briefly: Michaelis-Menten constant against mammalian glutamate dehydrogenase (GDH). The gist of the method:
as §1

Glutamate dehydrogenase 1, mitochondrial (Bos taurus), P00366, sequence (P00366 whole entry): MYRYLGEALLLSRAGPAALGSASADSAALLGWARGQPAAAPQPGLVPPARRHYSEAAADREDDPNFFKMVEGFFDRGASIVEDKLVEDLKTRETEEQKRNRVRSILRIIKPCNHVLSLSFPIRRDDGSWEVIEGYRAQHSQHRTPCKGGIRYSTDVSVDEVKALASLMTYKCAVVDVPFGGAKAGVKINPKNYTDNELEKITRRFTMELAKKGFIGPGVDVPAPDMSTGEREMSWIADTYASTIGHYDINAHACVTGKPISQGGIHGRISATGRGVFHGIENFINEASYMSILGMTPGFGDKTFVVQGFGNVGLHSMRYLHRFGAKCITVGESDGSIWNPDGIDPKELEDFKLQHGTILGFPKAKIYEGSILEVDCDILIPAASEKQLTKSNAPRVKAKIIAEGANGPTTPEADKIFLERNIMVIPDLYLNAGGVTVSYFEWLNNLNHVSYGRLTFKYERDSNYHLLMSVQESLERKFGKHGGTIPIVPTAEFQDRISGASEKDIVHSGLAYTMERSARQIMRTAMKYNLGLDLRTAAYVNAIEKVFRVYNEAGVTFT

With `NC(=O)c1ccc[n+]([C@@H]2O[C@H](COP(=O)([O-])OP(=O)(O)OC[C@H]3O[C@@H](n4cnc5c(N)ncnc54)[C@H](O)[C@@H]3O)[C@@H](O)[C@H]2O)c1`, in data set [1], the Km (commonly the substrate concentration at which the rate is half of its maximum) worked out at 32 µM.

For the molecule “L-lactate dehydrogenase A chain (Homo sapiens) (from UniProt P00338)”, the Km in data set [2] came out at 141 µM.

For “Glutamate dehydrogenase 1, mitochondrial (Bos taurus), P00366”, the Km in data set [3] amounted to 30 µM.

Values taken from ChEMBL document CHEMBL1127319, “CNAD: a potent and specific inhibitor of alcohol dehydrogenase” (J Med Chem, 1994).
